pIC50: −log10 of the molar value. Activity calls are given as the source filed them. The rule behind the calls is not given here.
Legend:
[1] = Downregulation of phosphorylated ATM expression in human HCT116 cells at 30 uM after 1 hr by Western blot analysis; type: functional, cell-based; conditions: HCT-116, TDE = time-dependent effect
In short: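 HCT116 cells exposed for 1 h in complete medium; RIPA lysates quantified by BCA, equal protein separated on 8–13% SDS-PAGE, transferred to PVDF, probed with primary antibodies overnight at 4 °C and HRP secondaries, chemiluminescence read-out.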

HCT-116 [2] = assay: Induction of reactive oxygen species in human HCT116 cells at 7.5 uM after 48 hrs by DCFH-DA staining-based flow cytometric analysis (reference value: 5.1%); type: functional
[3] = Upregulation of phosphorylated ATR expression in human HCT116 cells at 1 hr by Western blot analysis; type: functional, cell-based; conditions: HCT-116
[4] = Downregulation of phosphorylated cyclin B1 at Ser147 expression in human HCT116 cells at 7.5 to 30 uM after 24 hrs by Western blot analysis; type: functional, cell-based; conditions: HCT-116
In short: (§1)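 HCT116 cells exposed 24 h in complete medium; lysed in RIPA buffer (pH 8.0), protein by BCA, equal loads run on 8–13% SDS-PAGE, PVDF transfer, blocked in 5% BSA/TBST, primary antibodies overnight at 4 °C, HRP secondaries 2 h RT, ECL detection; β-actin as loading control.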

HCT-116 [5] = assay: Induction of cell cycle arrest in human HCT116 cells assessed as accumulation at sub-G1 phase at 7.5 uM after 48 hrs by propidium iodide staining-based flow cytometric analysis in presence of RNase A (reference value: 6.5%); type: functional
HCT-116 [6] = assay: Induction of morphological change in human HCT116 cells assessed as loss of contact with surface of culture dish at 30 uM after 24 to 48 hrs by phase contrast microscopic analysis; type: functional, cell-based
In short: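 HCT116 cells incubated with compound for 24 h, then viewed and photographed under phase-contrast microscopy; also examined at 48 h.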

[7] = Upregulation of ATR expression in human HCT116 cells up to 24 hrs at 1 hr by Western blot analysis; type: functional, cell-based; conditions: HCT-116
HCT-116 [8] = assay: Induction of cell cycle arrest in human HCT116 cells assessed as accumulation at G0/G1 phase at 7.5 uM after 48 hrs by propidium iodide staining-based flow cytometric analysis in presence of RNase A (reference value: 54.3%); type: functional
HCT-116 [9] = assay: Induction of apoptosis in human HCT116 cells assessed as cleaved PARP level at 30 uM up to 48 hrs by Western blot analysis in presence of NAC
[10] = Downregulation of CDK2 expression in human HCT116 cells at 7.5 to 30 uM after 24 hrs by Western blot analysis; type: functional, cell-based; conditions: HCT-116; in short: as §1
HCT-116 [11] = assay: Induction of apoptosis in human HCT116 cells assessed as cleaved caspase 8 level at 30 uM up to 24 hrs by Western blot analysis in presence of NAC; type: functional, cell-based
[12] = Downregulation of cyclin A expression in human HCT116 cells at 7.5 to 30 uM after 24 hrs by Western blot analysis; type: functional, cell-based; conditions: HCT-116; in short: as §1
HCT-116 [13] = assay: Induction of cell cycle arrest in human HCT116 cells assessed as accumulation at G2/M phase at 15 uM after 48 hrs by propidium iodide staining-based flow cytometric analysis in presence of RNase A (reference value: 19.7%); type: functional
[14] = Antitumor activity against human HCT116 cells xenografted in nude mouse assessed as tumor growth inhibition at 10 mg/kg, ip administered 3 times per week measured on day 41; type: functional; conditions: HCT-116, ip, 984 h, read-out: TGI
In short: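 Nude mice given 2 × 10^6 HCT116 cells subcutaneously in flank; at ~120 mm3 randomised, six per group; ip dosing in 200 μL, test agent 5 or 10 mg/kg three times weekly, irinotecan 10 mg/kg once weekly; tumour volume measured twice weekly to day 41; body weight tracked for toxicity.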

[15] = target: Cyclin-dependent kinase inhibitor 1B/S-phase kinase-associated protein 2 (Homo sapiens) (UniProt Q13309+P46527); assay: Inhibition of Skp2/p27 protein interaction in human HCT116 cells after 24 hrs by immunoprecipitation assay; type: cell-based; conditions: HCT-116
In short: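 Protein measured by Bradford. Equal protein incubated with Protein G sepharose and the capture antibody (anti-p53, anti-Cul-1 or anti-Skp2) overnight at 4 °C. Bead eluates boiled in Laemmli/2-mercaptoethanol and analysed by Western blot.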

[16] = Antiproliferative activity against human HCT116 cells assessed as cell viability after 24 hrs by SRB assay; type: functional, cell-based; conditions: HCT-116, 24 h
In short: (§2)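 HCT116 cells in 96-well plates exposed 24, 48 or 72 h; TCA fixation, 0.4% SRB staining, dye solubilised in 10 mM Tris pH 10.0, absorbance at 515 nm; viability relative to solvent-treated control.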

HCT-116 [17] = assay: Induction of cell cycle arrest in human HCT116 cells assessed as accumulation at S phase at 30 uM after 48 hrs by propidium iodide staining-based flow cytometric analysis in presence of RNase A (reference value: 16.2%); type: functional
HCT-116 [18] = assay: Induction of cell cycle arrest in human HCT116 cells assessed as accumulation at S phase at 15 uM after 24 hrs by propidium iodide staining-based flow cytometric analysis in presence of RNase A (reference value: 13.4%); type: functional
HCT-116 [19] = assay: Induction of cell cycle arrest in human HCT116 cells assessed as accumulation at sub-G1 phase at 30 uM after 48 hrs by propidium iodide staining-based flow cytometric analysis in presence of RNase A (reference value: 6.5%); type: functional
HCT-116 [20] = assay: Induction of apoptosis in human HCT116 cells assessed as cleaved caspase 8 level at 30 uM up to 24 hrs by Western blot analysis; type: functional, cell-based
HCT-116 [21] = assay: Induction of apoptosis in human HCT116 cells assessed as dead cells at 7.5 uM after 48 hrs by annexin V-FITC/propidium iodide staining-based flow cytometric analysis (reference value: 2%); type: functional
RKO = assay: Antiproliferative activity against human RKO cells after 24 to 72 hrs by SRB assay; type: functional, cell-based
In short: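 Cells grown in 96-well plates (RPMI 1640; MRC-5 in MEM, 10% FBS, antibiotics) with compound […]; fixed in 10% TCA 30 min at 4 °C, stained 0.4% SRB in 1% acetic acid 1 h, dye dissolved in 10 mM Tris pH 10.0, A515 read; viability as % of solvent control, IC50 by nonlinear regression; mean of three independent experiments.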

[22] = Antiproliferative activity against human HCT116 cells assessed as cell viability after 48 hrs by SRB assay; type: functional, cell-based; conditions: HCT-116, 48 h; in short: as §2
[23] = target: Tumour suppressor p53/oncoprotein Mdm2 (Homo sapiens) (UniProt P04637+Q00987); assay: Inhibition of MDM2/P53 protein interaction in human HCT116 cells assessed as stabilization of p53 at 7.5 to 30 uM after 24 hrs by western blot analysis; type: cell-based; conditions: HCT-116
HCT-116 [24] = assay: Induction of reactive oxygen species in human HCT116 cells at 30 uM after 48 hrs by DCFH-DA staining-based flow cytometric analysis in presence of NAC (reference value: 5.1%); type: functional
In short: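 HCT116 cells seeded overnight, then exposed to test compounds, alone or with NAC, for 48 h in complete medium. Loaded with 20 μM DCFH-DA for 30 min; intracellular ROS in 20 000 cells per group read by flow cytometry as histograms.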

Chain of Tumour suppressor p53/oncoprotein Mdm2 (Homo sapiens) (P04637 whole entry, looked up): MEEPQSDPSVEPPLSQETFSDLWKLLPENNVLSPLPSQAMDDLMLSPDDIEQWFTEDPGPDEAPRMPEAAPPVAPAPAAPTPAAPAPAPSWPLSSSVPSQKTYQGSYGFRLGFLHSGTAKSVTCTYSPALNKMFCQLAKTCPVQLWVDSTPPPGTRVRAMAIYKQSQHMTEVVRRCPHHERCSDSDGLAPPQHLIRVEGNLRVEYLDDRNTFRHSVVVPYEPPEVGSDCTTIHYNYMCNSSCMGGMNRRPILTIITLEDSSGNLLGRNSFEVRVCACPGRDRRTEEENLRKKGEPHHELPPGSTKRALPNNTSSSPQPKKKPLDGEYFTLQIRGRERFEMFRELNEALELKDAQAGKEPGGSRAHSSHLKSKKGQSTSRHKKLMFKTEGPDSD
Chain of Tumour suppressor p53/oncoprotein Mdm2 (Homo sapiens) (Q00987 whole entry, looked up): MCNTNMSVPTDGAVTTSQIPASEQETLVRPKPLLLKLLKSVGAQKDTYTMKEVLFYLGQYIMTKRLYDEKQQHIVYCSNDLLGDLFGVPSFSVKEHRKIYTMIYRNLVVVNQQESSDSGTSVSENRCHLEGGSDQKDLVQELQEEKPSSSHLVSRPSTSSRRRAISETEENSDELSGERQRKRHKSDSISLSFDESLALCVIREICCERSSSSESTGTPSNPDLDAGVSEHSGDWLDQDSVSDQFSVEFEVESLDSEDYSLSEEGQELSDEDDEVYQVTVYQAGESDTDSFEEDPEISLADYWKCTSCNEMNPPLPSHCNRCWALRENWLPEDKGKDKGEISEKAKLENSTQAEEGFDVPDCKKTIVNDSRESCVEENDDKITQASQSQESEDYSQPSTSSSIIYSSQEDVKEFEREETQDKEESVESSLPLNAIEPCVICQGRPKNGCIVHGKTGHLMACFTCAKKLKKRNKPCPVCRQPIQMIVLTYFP
Chain of Cyclin-dependent kinase inhibitor 1B/S-phase kinase-associated protein 2 (Homo sapiens) (P46527 whole entry, looked up): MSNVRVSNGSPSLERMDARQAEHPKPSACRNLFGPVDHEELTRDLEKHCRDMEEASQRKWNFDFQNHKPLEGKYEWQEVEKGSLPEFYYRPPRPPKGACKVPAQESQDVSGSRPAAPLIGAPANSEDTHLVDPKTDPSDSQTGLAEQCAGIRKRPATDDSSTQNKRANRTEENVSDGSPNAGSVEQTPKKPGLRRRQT
Chain of Cyclin-dependent kinase inhibitor 1B/S-phase kinase-associated protein 2 (Homo sapiens) (Q13309 whole entry, looked up): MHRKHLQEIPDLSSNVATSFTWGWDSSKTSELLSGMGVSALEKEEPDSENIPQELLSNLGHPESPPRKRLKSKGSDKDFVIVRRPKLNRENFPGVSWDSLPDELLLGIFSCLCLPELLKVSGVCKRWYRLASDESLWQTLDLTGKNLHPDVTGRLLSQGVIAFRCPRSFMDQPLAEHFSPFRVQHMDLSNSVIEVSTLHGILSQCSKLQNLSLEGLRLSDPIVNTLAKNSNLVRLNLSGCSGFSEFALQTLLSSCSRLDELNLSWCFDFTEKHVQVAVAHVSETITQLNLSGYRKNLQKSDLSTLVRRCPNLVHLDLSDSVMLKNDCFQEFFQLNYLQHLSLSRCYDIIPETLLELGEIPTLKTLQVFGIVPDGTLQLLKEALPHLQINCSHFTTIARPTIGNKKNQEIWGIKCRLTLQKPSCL

## O=C/C=C/c1ccc2c(c1)O[C@@H](CO)[C@H](c1ccc(O)c(O)c1)O2 [AMERICANIN A]
[1]
  Activity: tde
HCT-116 [2]
  Activity: 5.2%
[3]
  Activity: Dose-dependent effect
[4]
  Activity: Active
HCT-116 [5]
  Activity: 7.6%
HCT-116 [6]
  Activity: Active
[7]
  Activity: Dose-dependent effect
HCT-116 [8]
  Activity: 55.2%
HCT-116 [9]
  Activity: inactive
[10]
  Activity: Active
HCT-116 [11]
  Activity: inactive
[12]
  Activity: Active
HCT-116 [13]
  Activity: 20.3%
[14]
  inhibition in vivo at 10 mg/kg: 55.7%
[15]
  inhibition: inactive
[16]
  pIC50: 4.62
HCT-116 [17]
  Activity: 8.4%
HCT-116 [18]
  Activity: 17.9%
HCT-116 [19]
  Activity: 52%
HCT-116 [20]
  Activity: Active
HCT-116 [21]
  Activity: 2%
RKO
  pIC50: 4.61
[22]
  pIC50: 5.02
[23]
  inhibition: Active
HCT-116 [24]
  Activity: 9.9%

Reference: ChEMBL document CHEMBL3758106, “Antitumor Activity of Americanin A Isolated from the Seeds of Phytolacca americana by Regulating the ATM/ATR Signaling Pathway and the Skp2-p27 Axis in Human Colon Cancer Cells” (J Nat Prod, 2015)
